Pf gametocyte: P. falciparum stage V gametocyte viability inhibition | P. falciparum stage V gametocytes, ATP luminescence, 24 h | inhibition, % at 10.9 µM | actives 0.065% (n = 150,000) | AID 743093;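 active = inhibition above the mean plus 3 SD of compounds within the control limits, set per campaign, cut at about 38% in these data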
ROMK mod: modulates human ROMK potassium channel activity | P48048 | Tet-inducible ROMK, thallium flux fluorescence; actives lie on both sides | B-score at 10 µM | actives 2% (n = 130,000) | AID 1918;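 active = signal ratio slope over the read window, or its plate-corrected B-score, at least 3 SD from the plate mean, either direction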;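 also: B-score of the F/F0 ratio slope over 7 to 12 s after thallium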
Target sequence (P48048 whole entry, looked up): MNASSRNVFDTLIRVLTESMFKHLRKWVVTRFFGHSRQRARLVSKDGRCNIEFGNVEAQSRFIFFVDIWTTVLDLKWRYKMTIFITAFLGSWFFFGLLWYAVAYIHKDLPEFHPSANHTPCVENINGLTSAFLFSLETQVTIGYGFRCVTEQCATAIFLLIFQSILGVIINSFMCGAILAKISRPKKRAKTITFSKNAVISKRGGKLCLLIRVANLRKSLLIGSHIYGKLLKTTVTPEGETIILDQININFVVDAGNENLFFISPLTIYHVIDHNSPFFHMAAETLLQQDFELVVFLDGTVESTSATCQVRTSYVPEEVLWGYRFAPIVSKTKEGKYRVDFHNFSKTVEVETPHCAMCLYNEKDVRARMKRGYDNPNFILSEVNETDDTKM
Calb biofilm kill: mixture kills Candida albicans biofilm cells; inhibition, % at 7.6 µM; actives 0.02% (n = 120,000); C. albicans biofilm persisters + clotrimazole, fluorescence viability; primary screen in compound mixtures of four per well; AID 1242;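 active = inhibition above 30.3% in the primary screen of four-compound pools, then above 30% when the compound was retested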;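 also: compounds exposed to preformed 24 h biofilms for 48 h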
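System: C. albicans CAF4-2 wild-type biofilms; Medium: RPMI/MOPS medium, pH 7.0; Reagent: Clotrimazole, 50 µg/mL; Times: biofilm formation 24 h, compound exposure 48 h, 37 °C; Detection: 2-h Alamar Blue fluorescence, 535/590 nm excitation/emission; Evaluation: percent inhibition of biofilm viability.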
Large screens that a line does not name were inactive. This is one part of a sample in which hits are shown more often than they occur.

Cc1ccc2nsnc2c1NS(=O)(=O)c1c(C)ccc2nsnc12	none (no result: Calb biofilm kill)
CC(=O)Nc1cccc(NC(=O)CSc2ncc(-c3ccc(Cl)cc3)n2Cc2ccco2)c1	ROMK mod -4.59 (no result: Pf gametocyte, Calb biofilm kill)
COc1ccc(-c2cn(Cc3ccc(C(N)=O)cc3)c(-c3ccncc3)n2)cc1	none (no result: ROMK mod, Calb biofilm kill)
Cc1cc2ccccn2c1C(=O)Nc1cccc(Cl)c1	none (no result: ROMK mod)
Cc1ccc(C(=O)NCc2ccco2)cc1S(=O)(=O)N1CCCCC1	none (no result: ROMK mod, Calb biofilm kill)
CC1C/C(=C\c2cccnc2)C(=O)/C(=C/c2cccnc2)C1 (centres undefined)	ROMK mod -6.13
C=CCn1c(=S)[nH]c2sc3c(c2c1=O)CCC3	ROMK mod 3.24 (no result: Pf gametocyte)
Cc1c(NC(=O)/C(C#N)=C\c2cccs2)c(=O)n(-c2ccccc2)n1C	none (no result: ROMK mod)
CCn1c(=S)[nH]c2c(c1=O)C(C)(C)Cc1ccccc1-2	ROMK mod 4.05
CCOC(=O)c1c(CSc2ccccc2)n(C)c2cc(Br)c(O)c(CN(C)C)c12	none
CN1CC=C2C(C#N)=C(N)C(C#N)(C#N)[C@H](c3ccoc3)[C@H]2C1	ROMK mod -2.8 (no result: Pf gametocyte, Calb biofilm kill)
Cc1cccc(NCc2nc3ccccc3n2Cc2ccccc2)c1	none (no result: Calb biofilm kill)
Cc1ccc(C(=O)N/C(=C\c2ccc(-c3cc(Cl)ccc3Cl)o2)C(=O)NCc2cccnc2)cc1	none (no result: Pf gametocyte, Calb biofilm kill)
Cc1c(C=O)c2ccccn2c1C(=O)c1cccc([N+](=O)[O-])c1	none (no result: Pf gametocyte, ROMK mod)
O=C(c1sccc1Cl)N1CCN(Cc2ccc3c(c2)OCO3)CC1	none (no result: ROMK mod)
Cc1ccc(NC(=O)C(=O)NCCN2CCN(S(=O)(=O)c3ccccc3)CC2)cc1C	none (no result: Pf gametocyte)
COc1ccc2[nH]c(=O)c(CN(Cc3cccnc3)Cc3nnnn3CC3CCCO3)cc2c1 (centres undefined)	none
O=P(CCCCCCCCCP(=O)(c1ccccc1)c1ccccc1)(c1ccccc1)c1ccccc1	ROMK mod -4.69 (no result: Pf gametocyte, Calb biofilm kill)
CCOC(=O)/C(=C/c1ccc(N2CCC(c3ccccc3)=N2)cc1)C(C)=O	ROMK mod -3.38 (no result: Pf gametocyte)
Clc1cccc(CN2CCSCC2)c1Cl	none (no result: ROMK mod, Calb biofilm kill)
COc1cc2cc(CCCO)oc(=O)c2cc1OC	none (no result: ROMK mod, Calb biofilm kill)
CCOC(=O)c1c(NC(=S)NCC2CCCO2)sc(C)c1C (centres undefined)	ROMK mod 3.47
S=c1[nH]c2ccc(Cc3ccc4[nH]c(=S)[nH]c4c3)cc2[nH]1	none (no result: ROMK mod, Calb biofilm kill)
COc1cc(C2C(C#N)=C(C)NC3=C2C(=O)c2ccccc23)cc(OC)c1OC (centres undefined)	ROMK mod 3.22 (no result: Pf gametocyte, Calb biofilm kill)
Cc1ccc(NC(=O)COc2ccccc2C(=O)NCCN(C)C)cc1	none (no result: Pf gametocyte)
CCNC(=S)Nc1ccc(OCc2nc3ccccc3s2)cc1	none (no result: ROMK mod, Calb biofilm kill)
Cc1ccc(C(=O)NNC(=O)/C=C\C(=O)O)cc1	none
O=C(NCc1n[nH]c(=S)n1-c1cccc(Cl)c1)c1ccc(S(=O)(=O)N2CCCC2)cc1	none (no result: ROMK mod, Calb biofilm kill)
CCc1nnc(NC(=O)CCC(=O)NCCc2ccc(OC)c(OC)c2)s1	none (no result: Pf gametocyte)
Cc1ccc(-n2[nH]c3c4c(ccc3c2=O)C(=O)c2ccccc2C4=O)cc1	Pf gametocyte 61.3 (no result: ROMK mod)
OCC1CCCN(Cc2cn(Cc3ccccc3)nc2-c2cc3ccccc3o2)C1 (centres undefined)	none
CN1C(=O)S/C(=C/c2ccccc2OCc2ccc(C(=O)O)cc2)C1=O	ROMK mod -2.7 (no result: Pf gametocyte)
C/C(CC(=O)Nc1ccc([N+](=O)[O-])cc1)=N/NC(=O)C1C2CCCCC21 (centres undefined)	none (no result: ROMK mod)
CCCC(=O)Nc1sc2c(c1C#N)CCCC2	none (no result: Calb biofilm kill)
O=c1[nH]c2ccc(NC(=S)NCCc3ccccc3)cc2[nH]1	none (no result: ROMK mod)
COc1ccc(CCN(C)CCCN2CC(c3ccccc3)CC2=O)cc1OC (centres undefined)	Pf gametocyte 42.1 (no result: ROMK mod)
Cc1onc(-c2ccccc2)c1C(=O)N1CCN(c2ncccn2)CC1	none
CC(C(=O)OCC(=O)c1cccc([N+](=O)[O-])c1)N1C(=O)C2C3CCC(C3)C2C1=O (centres undefined)	none (no result: ROMK mod)
CCOc1ccc(/C=C2/SC(=O)NC2=S)cc1	ROMK mod 4.36 (no result: Pf gametocyte)
O=C(Nc1nc2ccccc2[nH]1)c1cccc([N+](=O)[O-])c1	none
Cc1ccc(SCCNC(=O)/C=C/c2ccc(Cl)cc2)cc1	none
CCCCn1c(SCC(=O)/C(C#N)=C(\C)N)nc2ccccc2c1=O	ROMK mod 2.96
COc1cc(/C=C(\C#N)c2nc3ccccc3n2C)cc(OC)c1O	ROMK mod -4.14 (no result: Pf gametocyte)
Cn1c(/C(C#N)=C/c2ccncc2)nc2ccccc21	ROMK mod -3.64
O=C(C[C@H]1C/C=C\C[C@@H](Cc2ccc(F)cc2)C(=O)OC[C@@H]2CCCN2C1=O)NCCO	none (no result: ROMK mod, Calb biofilm kill)

Screens (PubChem)
